Test results taken from ChEMBL document CHEMBL4145471, “New 1,5 and 2,5-disubstituted tetrazoles-dependent activity towards surface barrier of Candida albicans” (Eur J Med Chem, 2018).

Legend:
Candida albicans [1] = experiment: Antifungal activity against Candida albicans ATCC 90028 at 0.0625 ug/ml after 18 hrs relative to control; format: functional
Candida albicans [2] = experiment: Synergistic antifungal activity against Candida albicans ATCC 90028 at 80 ug/ml after 48 hrs in presence of 2.5 ug/ml fluconazol by checkerboard assay relative to control; format: functional
Procedure, shortened: (§1)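 Checkerboard microdilution (M27-A3) on C. albicans ATCC 90028 in RPMI 1640: fluconazole (80-1.25 µg/mL) crossed with tetrazole (80-1.25 µg/mL final), incubated at 35°C for 48 h. Growth by OD405 at 18 and 48 h, endpoint taken as 100% inhibition. FIC index = sum of the two agents' FICs; <1 synergism, >1 antagonism.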

Candida albicans [3] = experiment: Synergistic antifungal activity against Candida albicans ATCC 90028 at 40 ug/ml after 48 hrs in presence of 10 ug/ml fluconazol by checkerboard assay relative to control; format: functional
Procedure, shortened: (§2)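 Checkerboard in C. albicans ATCC 90028, inoculum prepared per CLSI M27-A3 in RPMI. Fluconazole serially diluted 80-1.25 µg/mL across the plate against the partner compound at 80-1.25 µg/mL final. Incubated 48 h at 35°C. Metabolic activity read by XTT reduction at 475 nm (660 nm reference), given as % of the untreated growth control.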

Candida albicans [4] = experiment: Synergistic antifungal activity against Candida albicans ATCC 90028 at 40 ug/ml after 48 hrs in presence of 5 ug/ml fluconazol by checkerboard assay relative to control; format: functional; procedure, shortened: as §2
Candida albicans [5] = experiment: Synergistic antifungal activity against Candida albicans ATCC 90028 at 5 ug/ml after 48 hrs in presence of 5 ug/ml fluconazol by checkerboard assay relative to control; format: functional; details: ATCC 90028, 48 h, read-out: GI; procedure, shortened: as §2
Candida albicans [6] = experiment: Synergistic antifungal activity against Candida albicans ATCC 90028 at 2.5 ug/ml after 48 hrs in presence of 80 ug/ml fluconazol by checkerboard assay relative to control; format: functional; procedure, shortened: as §1
Candida albicans [7] = experiment: Synergistic antifungal activity against Candida albicans ATCC 90028 at 2.5 ug/ml after 48 hrs in presence of 20 ug/ml fluconazol by checkerboard assay relative to control; format: functional; procedure, shortened: as §1
Candida albicans [8] = experiment: Synergistic antifungal activity against Candida albicans ATCC 90028 at 2.5 ug/ml after 48 hrs in presence of 2.5 ug/ml fluconazol by checkerboard assay relative to control; format: functional; details: ATCC 90028, 48 h, read-out: GI; procedure, shortened: as §1
Candida albicans [9] = experiment: Synergistic antifungal activity against Candida albicans ATCC 90028 at 1.25 ug/ml after 48 hrs in presence of 5 ug/ml fluconazol by checkerboard assay relative to control; format: functional
Procedure, shortened: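 Checkerboard per M27-A3 against ATCC 90028: fluconazole at 80–1.25 µg/mL horizontally and partner compound at 80–1.25 µg/mL vertically, 100 µL yeast inoculum per well, 35°C for 48 h. After 48 h, metabolic activity was measured by XTT reduction at 475 nm (660 nm reference) relative to untreated growth control. FIC index is the sum of the FICs; <1 was defined as synergism and >1 as antagonism.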

Candida albicans [10] = experiment: Antifungal activity against Candida albicans ATCC 90028 assessed as inhibition of metabolic activity at 5 ug/ml after 48 hrs in presence of 10 ug/ml fluconazol by XTT assay relative to control; format: functional; details: values are per cent of control
Procedure, shortened: (§3)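 Checkerboard against strain ATCC 90028, inoculum per M27-A3: fluconazole 80-1.25 µg/mL on one axis, tetrazole 80-1.25 µg/mL on the other. Plates at 35°C for 48 h, then XTT metabolic reduction read at 475 nm (660 nm reference). Activity is the drop in mean absorbance against untreated growth control. FICs and their summed FIC index are taken at 50% reduction in metabolic activity.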

Candida albicans [11] = experiment: Antifungal activity against Candida albicans ATCC 90028 assessed as inhibition of metabolic activity at 5 ug/ml after 48 hrs in presence of 2.5 ug/ml fluconazol by XTT assay relative to control; format: functional; details: values are per cent of control
Procedure, shortened: (§4)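 C. albicans ATCC 90028 in checkerboard: fluconazole serial dilutions (80-1.25 µg/mL) crossed with tetrazole (80-1.25 µg/mL final), M27-A3 inoculum in RPMI 1640, 35°C for 48 h. Metabolic activity measured by XTT reduction, read at 475 nm (660 nm reference). Activity expressed relative to untreated growth control absorbance.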

Candida albicans [12] = experiment: Antifungal activity against Candida albicans ATCC 90028 assessed as inhibition of metabolic activity at 2.5 ug/ml after 48 hrs in presence of 20 ug/ml fluconazol by XTT assay relative to control; format: functional; details: values are per cent of control; procedure, shortened: as §4
Candida albicans [13] = experiment: Antifungal activity against Candida albicans ATCC 90028 assessed as inhibition of metabolic activity at 2.5 ug/ml after 48 hrs in presence of 10 ug/ml fluconazol by XTT assay relative to control; format: functional; details: values are per cent of control; procedure, shortened: as §4
Candida albicans [14] = experiment: Antifungal activity against Candida albicans ATCC 90028 assessed as inhibition of metabolic activity at 2.5 ug/ml after 48 hrs in presence of 2.5 ug/ml fluconazol by XTT assay relative to control; format: functional; details: ATCC 90028, 48 h, values are per cent of control; procedure, shortened: as §4
Candida albicans [15] = experiment: Antifungal activity against Candida albicans ATCC 90028 assessed as inhibition of metabolic activity at 2.5 ug/ml after 48 hrs in presence of 1.25 ug/ml fluconazol by XTT assay relative to control; format: functional; details: values are per cent of control; procedure, shortened: as §4
Candida albicans [16] = experiment: Antifungal activity against Candida albicans ATCC 90028 assessed as inhibition of metabolic activity at 1.25 ug/ml after 48 hrs in presence of 2.5 ug/ml fluconazol by XTT assay relative to control; format: functional; details: values are per cent of control; procedure, shortened: as §4
Candida albicans [17] = experiment: Antifungal activity against Candida albicans ATCC 90028 after 48 hrs assessed as fluconazol MIC by XTT assay; format: functional; details: ATCC 90028, 48 h; procedure, shortened: as §3
Candida albicans [18] = experiment: Antifungal activity against Candida albicans ATCC 90028 assessed as metabolic activity at 80 ug/ml after 48 hrs in presence of 80 ug/ml fluconazol by XTT assay relative to control; details: ATCC 90028, 48 h
Candida albicans [19] = experiment: Antifungal activity against Candida albicans ATCC 90028 assessed as metabolic activity at 80 ug/ml after 48 hrs in presence of 40 ug/ml fluconazol by XTT assay relative to control
Candida albicans [20] = experiment: Antifungal activity against Candida albicans ATCC 90028 assessed as metabolic activity at 80 ug/ml after 48 hrs in presence of 20 ug/ml fluconazol by XTT assay relative to control
Candida albicans [21] = experiment: Antifungal activity against Candida albicans ATCC 90028 assessed as metabolic activity at 10 ug/ml after 48 hrs in presence of 80 ug/ml fluconazol by XTT assay relative to control
Candida albicans [22] = experiment: Antifungal activity against Candida albicans ATCC 90028 assessed as metabolic activity at 10 ug/ml after 48 hrs in presence of 40 ug/ml fluconazol by XTT assay relative to control

Row | SMILES | Activity (Candida albicans [1]) [%] | growth inhibition (GI) (Candida albicans [2]) [%] | growth inhibition (GI) (Candida albicans [3]) [%] | growth inhibition (GI) (Candida albicans [4]) [%] | inhibition of growth at 5 µg/mL (Candida albicans [5]) [%] | growth inhibition (GI) (Candida albicans [6]) [%] | growth inhibition (GI) (Candida albicans [7]) [%] | inhibition of growth at 2.5 µg/mL (Candida albicans [8]) [%] | growth inhibition (GI) (Candida albicans [9]) [%] | residual activity (Candida albicans [10]) [%] | residual activity (Candida albicans [11]) [%] | residual activity (Candida albicans [12]) [%] | residual activity (Candida albicans [13]) [%] | residual activity at 2.5 µg/mL (Candida albicans [14]) [%] | residual activity (Candida albicans [15]) [%] | residual activity (Candida albicans [16]) [%] | MIC (Candida albicans [17]) [µg/mL] | Metabolic activity at 80 µg/mL (Candida albicans [18]) [%] | Metabolic activity (Candida albicans [19]) [%] | Metabolic activity (Candida albicans [20]) [%] | further results
1 | Cc1ccc(-c2nnn(CCCN3CCOCC3)n2)cc1 | 99.5 | 99.54 | 99.69 | 98.83 | 98.7 | 99.19 | 98.82 | 98.5 | 99.86 | 81.48 | 100 | 86.25 | 85.87 | 100 | 100 | 100 | 10 | 73.4 | 100 | 50.83 | Metabolic activity (Candida albicans [21]): 89.3%; Metabolic activity (Candida albicans [22]): 100%
2 | ClCCCn1nnnc1-c1ccccc1Cl | 99.9 | 99.67 | 99.59 | 98.95 | 98.8 | 99.49 | 99.53 | 99.4 | 98.74 | 66.6 | 68.03 | 68.53 | 64.55 | 75.8 | 0 | 71.55 | 1.25 | 53.2 | 89.73 | 70.42 | Metabolic activity (Candida albicans [21]): 80.34%; Metabolic activity (Candida albicans [22]): 100%
3 | CCOC(=O)CCn1nnc(-c2ccccc2)n1 | 99.57 | 99.77 | 99.53 | 98.93 | 99.1 | 99.54 | 99.52 | 99.8 | 98.99 | 69.35 | 80.73 | 67.39 | 71.01 | 82.6 | 90.2 | 75.73 | 1.25 | 40 | 97.37 | 73.11 | Metabolic activity (Candida albicans [21]): 77.26%; Metabolic activity (Candida albicans [22]): 94.14%
